The test system of test [1] is E. coli UTI89 K1F phage lysis inhibition, OD600. Kind of test: inhibition of K1F phage lysis of E. coli UTI89, confirmation, capsule biogenesis inhibitor project, set 5 (AID 588321). A digest of the protocol:
(§1)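 Test system: Uropathogenic E. coli UTI89 (K1 capsule) and kpsM mutant cultures; reagent: K1F phage infection; times: 1.25 h pre-incubation, 3 h after phage, 37 °C; signal: absorbance at 600 nm (OD600); read-out basis: lysis from OD600 3 h after phage; benchmarks: kpsM mutant resisting phage lysis; repeats: quadruplicate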

Test in test [2]: as above
As to conditions: E. coli UTI89 K1F phage lysis inhibition, OD600; for inhibition of phage lysis: at 100 µM (top of the series); for CC50: measured here: cytotoxicity. The method in brief: as §1

The structures appear in SMILES notation. Active and inactive are the calls of the source.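 Rule for the calls: active = phage lysis blocked by at least 50% at any tested concentration; inactive = the rest.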

Broadly, the IC50 is the point on the concentration scale where inhibition reaches its midpoint. On to `O=C(Nc1ccncc1)c1ccc2ncsc2c1`, for which the concentration for half-maximal inhibition (IC50) in test [1] is 1.03 µM.
With `O=C(Nc1cc(-c2ccccc2)sc1C(=O)O)c1cc2ccccc2o1`, the inhibition of phage lysis in test [2] is 10.4% (inactive).
Broadly, the CC50 is the concentration that lowers cell viability or growth by half. Read a low CC50 as harm at low concentration. For the compound `O=C(Nc1cc(-c2ccccc2)sc1C(=O)O)c1ccc(Cl)s1`, in test [2], the inhibition of phage lysis was 10.1% (inactive) and the CC50 turned out to be 71.5 µM.
On to `O=C(Nc1cc(-c2ccccc2)sc1C(=O)O)c1cc(Cl)c2c(c1)OCCO2`, for which the inhibition of phage lysis in test [2] was 6% (inactive).
In the case of `O=C(Nc1cc(-c2ccccc2)sc1C(=O)O)c1cccs1`, in test [1], the IC50 was 82.7 µM. Also, in test [2], the CC50 is 89.3 µM.
With `O=C(O)c1sc(-c2ccccc2)cc1NC(=O)C1CCCC1`, the inhibition of phage lysis in test [2] was 15.2% (inactive).
As to `O=C(Nc1cc(-c2ccccc2)sc1C(=O)O)c1ccc2c(c1)OCCO2`, the IC50 in test [1] is 42.7 µM. The same compound registered a CC50 in test [2] of 82.1 µM.
In the case of `CCOc1ccc(-c2cc(NC(=O)c3cccc(Cl)c3)c(C(=O)O)s2)cc1`, the IC50 in test [1] was 45.6 µM. In test [2], this compound had a half-maximal cytotoxic concentration (CC50) of 83.9 µM.
As for `O=C(Nc1cc(-c2ccccc2)sc1C(=O)O)c1cccc(Cl)c1`, the concentration for half-maximal inhibition (IC50) in test [1] was 83.5 µM. This compound also displayed a half-maximal cytotoxic concentration (CC50) in test [2] of 52.6 µM.
Regarding `COC(=O)c1sc(-c2ccccc2)cc1NC(=O)c1c(F)cccc1F`, in test [2], the inhibition of phage lysis is 29.8% (inactive) and the CC50 came to 10.4 µM.
As to `O=C(Nc1cc(-c2ccccc2)sc1C(=O)O)c1ccc(Br)o1`, in test [1], the half-inhibitory concentration (IC50) was 58.4 µM. Also, in test [2], the half-maximal cytotoxic concentration (CC50) worked out at 104 µM.
In the case of `Cc1ccc(C(=O)Nc2cc(-c3ccccc3)sc2C(=O)O)s1`, the CC50 in test [2] came to 63.6 µM.
With `O=C(Nc1cc(-c2ccccc2)sc1C(=O)O)c1cccc(F)c1`, in test [2], the inhibition of phage lysis was 18.7% (inactive) and the CC50 stood at 76.9 µM.
In the case of `O=C(O)c1sc(-c2ccccc2)cc1NC(=O)C1CCCCC1`, the inhibition of phage lysis in test [2] was 16.1% (inactive).
Regarding `Cc1c(C(=O)Nc2cc(-c3ccccc3)sc2C(=O)O)oc2ccccc12`, in test [2], the inhibition of phage lysis was 5.2% (inactive) and the CC50 worked out at 48.7 µM.
In the case of `CCOc1ccc(-c2cc(NC(=O)c3ccc(OC)c(OC)c3)c(C(=O)O)s2)cc1`, the concentration for half-maximal inhibition (IC50) in test [1] was 56 µM. In test [2], this compound came in with a 50% cytotoxic concentration (CC50) of 82.8 µM.
Take `CCOc1ccc(-c2cc(NC(=O)c3c(F)cccc3F)c(C(=O)OC)s2)cc1`: in test [2], the inhibition of phage lysis is 14.9% (inactive) and the CC50 is more than 300 µM.
On the same counts, the results for `Cc1onc(-c2ccccc2)c1C(=O)Nc1cc(-c2ccccc2)sc1C(=O)O` are 3.71% (inactive) and 52.6 µM.

The values above are taken from PubChem BioAssay AID588321 (Southern Research Specialized Biocontainment Screening …, 2011).
